The record followed here is paper PMC5515376 (Nature, 2016).

Entries after “also recorded” stand apart in the source; their conditions may differ.

Experiment [1] has as its system P. falciparum Dd2. Kind of experiment: In vitro P. falciparum blood-stage growth inhibition assay. The experiment is classed as cell-based, Plasmodium falciparum. The note with it: read-out: EC50, asexual blood stages; in vitro.
Experiment [2] relates to PfscDHODH (P. falciparum line expressing S. cerevisiae DHODH). Put plainly: Growth inhibition, PfscDHODH transgenic line. The experiment is classed as cell-based, Plasmodium falciparum. As to conditions: relative to Dd2. In short, it runs like this:
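Asexual blood-stage parasites were cultured to 3–8% parasitaemia, counted on Giemsa smears, and diluted in medium to 2.0% parasitaemia and 2.0% haematocrit. This suspension was added to compound dispensed from DMSO, giving a final 1% parasitaemia and 1% haematocrit, with mefloquine as control. Plates were incubated for 72 h at 37 °C. Growth was read by SYBR Green I fluorescence in Tris/EDTA/saponin/Triton X-100 lysis buffer.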

Experiment [3] deals with P. falciparum CYTb^G33V strain. Put plainly: Growth inhibition, P. falciparum CYTb^G33V mutant strain. The experiment is classed as cell-based, Plasmodium falciparum.
In experiment [4] the target is recombinant human DHODH (Homo sapiens, UniProt Q02127). Put plainly: Human DHODH biochemical assay. In short, it runs like this: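 Recombinant human DHODH at 13 nM was tested against a 20-point inhibitor dilution series. Reactions contained 1 mM L-dihydroorotate (excess), 100 µM dodecylubiquinone as electron acceptor and 60 µM 2,6-dichloroindophenol as indicator, in 50 mM Tris-HCl pH 8.0, 150 mM KCl and 0.1% Triton X-100. Reactions ran 20 min at 25 °C and were read at OD600.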

For experiment [5], the system named is TM90C6B strain. Kind of experiment: Growth inhibition, TM90C6B strain. The experiment is classed as cell-based, Plasmodium falciparum. The note with it: TM90C6B strain (atovaquone resistant).
Experiment [6] relates to P. berghei (ANKA) liver stage. Kind of experiment: In vitro P. berghei liver-stage assay. The experiment is classed as cell-based, Plasmodium berghei. The note with it: read-out: EC50, liver stages; in vitro. Summed up: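 HepG2 cells (~17,500 per well, in duplicate) were cultured 18–24 h, then the medium was exchanged and compound added. After 1 h, 4,000 P. berghei ANKA GFP–luc sporozoites per well were added, freshly dissected from A. stephensi mosquitoes. Plates were spun 10 min at 1,000 r.p.m. and incubated 48 h at 37 °C. Parasite load was read by Bright-Glo luminescence.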

Sequence of recombinant human DHODH (Q02127 whole entry): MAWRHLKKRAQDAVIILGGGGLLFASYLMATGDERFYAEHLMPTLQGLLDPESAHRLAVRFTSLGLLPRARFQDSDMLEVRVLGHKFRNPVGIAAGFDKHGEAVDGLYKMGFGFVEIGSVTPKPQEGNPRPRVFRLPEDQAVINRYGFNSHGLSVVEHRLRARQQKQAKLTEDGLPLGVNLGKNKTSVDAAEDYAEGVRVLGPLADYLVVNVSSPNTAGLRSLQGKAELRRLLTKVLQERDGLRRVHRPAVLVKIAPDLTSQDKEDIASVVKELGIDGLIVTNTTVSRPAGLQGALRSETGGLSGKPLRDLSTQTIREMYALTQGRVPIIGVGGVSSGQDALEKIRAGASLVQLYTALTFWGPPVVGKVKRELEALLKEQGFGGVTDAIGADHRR

Regarding `CCCNC(=O)N1[C@H](C#N)[C@H](c2ccc(C#Cc3cccc(F)c3)cc2)[C@H]1CO` [BRD7539], the EC50 – broadly, the concentration that produces a half-maximal response – in experiment [1] came to 10 nM; in experiment [6], 15 nM. For the same compound, in experiment [2], the “Potency against PfscDHODH” value is “markedly reduced potency; also recorded: selectively reduced potency”. The Change in potency entry in experiment [3] and in experiment [5] was “unaffected” throughout. Moreover, in experiment [4], the “Inhibition of human DHODH orthologue” value is listed as “no inhibition”.
